Reference: ChEMBL document CHEMBL1138434 (J Nat Prod, 2003)
≈ marks a conversion by molar mass, not a printed value. Calls of active or inactive are those of the source. The calls are words filed in the database; no cut-off is given here.

Assays:
Saccharomyces cerevisiae [1] = test: Antifungal activity against Saccharomyces cerevisiae DSY 415 expressing Candida albicans CDR1 after 40 to 48 hrs by serial dilution method; assay type: functional, organism-based
Method in brief: (§1)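 S. cerevisiae strains carrying C. albicans efflux pumps, grown 1-2 days from frozen stocks on YNB-URA/TRYP selection agar at 30 °C. Modified NCCLS broth microdilution: serial dilutions in 0.9% saline (compounds dissolved in DMSO), inoculum 1.0 × 10^4 CFU/mL in YPD. Incubated 30 °C for 40-48 h and read at 630 nm before and after. IC50 = 50% growth inhibition; MIC = lowest concentration with no detectable growth.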

Saccharomyces cerevisiae [2] = test: Potentiation of fluconazole-induced antifungal activity against Saccharomyces cerevisiae DSY 417 expressing Candida albicans CDR2 assessed as fractional inhibitory concentration at 3.8 uM after 40 to 48 hrs by checkerboard assay; assay type: functional
Method in brief: (§2)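 Checkerboard in 96-well format: FLU serially diluted along one axis and partner agent along the other, covering all combinations. S. cerevisiae pump strains or null strain at 1.0 × 10^4 CFU/mL in YPD, 30 °C for 40-48 h, growth read at 630 nm. FIC uses IC50 endpoint; FLU at 0.5 µM (null pump), 50 µM (CDR1, MDR1), 1.56 µM (CDR2), 3.13 µM (FLU1).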

Saccharomyces cerevisiae [3] = test: Potentiation of fluconazole-induced antifungal activity against Saccharomyces cerevisiae DSY 426 expressing Candida albicans FLU1 assessed as fractional inhibitory concentration at 3.8 uM after 40 to 48 hrs by checkerboard assay; assay type: functional; method in brief: as §2
Saccharomyces cerevisiae [4] = test: Potentiation of fluconazole-induced antifungal activity against Saccharomyces cerevisiae DSY 416 expressing Candida albicans MDR1 assessed as fractional inhibitory concentration at 3.8 uM after 40 to 48 hrs by checkerboard assay; assay type: functional; method in brief: as §2
T47D = test: Cytotoxicity against human T47D cells at 10 uM after 48 hrs by neutral red staining; assay type: cell-based
Method in brief: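 T47D cells in DMEM/F12 with 10% FBS and penicillin/streptomycin, plated at 30 000 cells/well. After 24 h, compound added at final 0.03-10 µM and incubated 24 and 48 h at 37 °C. Then Neutral Red 0.15 mg/mL for 2 h, lysis in 0.04 N HCl/2-propanol, A540 minus A630. Viability given as percent of control.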

Saccharomyces cerevisiae [5] = test: Antifungal activity against Saccharomyces cerevisiae DSY 416 expressing Candida albicans MDR1 after 40 to 48 hrs by serial dilution method in presence of 33 uM fluconazole; assay type: functional, organism-based; details: DSY 416, MDR1; method in brief: as §1
Saccharomyces cerevisiae [6] = test: Potentiation of fluconazole-induced antifungal activity against Saccharomyces cerevisiae DSY 415 expressing Candida albicans CDR1 assessed as fractional inhibitory concentration at 3.8 uM after 40 to 48 hrs by checkerboard assay; assay type: functional; method in brief: as §2
Saccharomyces cerevisiae [7] = test: Potentiation of fluconazole-induced antifungal activity against Saccharomyces cerevisiae DSY 390 assessed as fractional inhibitory concentration at 3.8 uM after 40 to 48 hrs by checkerboard assay; assay type: functional; method in brief: as §2
Saccharomyces cerevisiae [8] = test: Antifungal activity against Saccharomyces cerevisiae DSY 416 expressing Candida albicans MDR1 after 40 to 48 hrs by serial dilution method in absence of fluconazole; assay type: functional, organism-based; details: DSY 416, MDR1; method in brief: as §1
Saccharomyces cerevisiae [9] = test: Antifungal activity against Saccharomyces cerevisiae DSY 415 expressing Candida albicans CDR1 after 40 to 48 hrs by serial dilution method in presence of 33 uM fluconazole; assay type: functional, organism-based; method in brief: as §1
Saccharomyces cerevisiae [10] = test: Antifungal activity against Saccharomyces cerevisiae DSY 415 expressing Candida albicans CDR1 after 40 to 48 hrs by serial dilution method in absence of fluconazole; assay type: functional, organism-based; method in brief: as §1
[11] = molecular target: T1, Multidrug resistance protein 1 (Candida albicans (strain SC5314 / ATCC MYA-2876) (Yeast)) (UniProt Q5ABU7); test: Inhibition of Candida albicans MDR1-mediated fluconazole resistance in Saccharomyces cerevisiae DSY 416 up to 90 uM
T1 sequence (whole entry): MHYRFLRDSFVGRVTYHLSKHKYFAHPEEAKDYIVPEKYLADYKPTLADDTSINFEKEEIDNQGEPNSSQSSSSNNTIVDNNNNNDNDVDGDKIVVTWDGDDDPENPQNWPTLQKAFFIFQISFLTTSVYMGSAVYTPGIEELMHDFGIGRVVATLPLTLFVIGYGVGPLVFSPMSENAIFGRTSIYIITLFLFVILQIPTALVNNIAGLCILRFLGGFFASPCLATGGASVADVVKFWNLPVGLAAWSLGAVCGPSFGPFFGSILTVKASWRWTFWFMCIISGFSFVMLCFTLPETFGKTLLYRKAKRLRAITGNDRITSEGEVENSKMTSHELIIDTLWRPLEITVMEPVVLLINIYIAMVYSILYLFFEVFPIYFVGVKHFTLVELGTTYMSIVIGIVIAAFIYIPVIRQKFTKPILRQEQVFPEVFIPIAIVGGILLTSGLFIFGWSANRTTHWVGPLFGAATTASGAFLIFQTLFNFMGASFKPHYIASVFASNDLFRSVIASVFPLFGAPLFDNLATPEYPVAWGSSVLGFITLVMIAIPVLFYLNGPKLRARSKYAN

Saccharomyces cerevisiae [12] = test: Potentiation of fluconazole-induced antifungal activity against Saccharomyces cerevisiae DSY 390 assessed as fractional inhibitory concentration at 0.1 uM after 40 to 48 hrs by checkerboard assay; assay type: functional; method in brief: as §2
Saccharomyces cerevisiae [13] = test: Potentiation of fluconazole-induced antifungal activity against Saccharomyces cerevisiae DSY 417 expressing Candida albicans CDR2 assessed as fractional inhibitory concentration at 0.1 uM after 40 to 48 hrs by checkerboard assay; assay type: functional; method in brief: as §2
Saccharomyces cerevisiae [14] = test: Potentiation of fluconazole-induced antifungal activity against Saccharomyces cerevisiae DSY 426 expressing Candida albicans FLU1 assessed as fractional inhibitory concentration at 0.1 uM after 40 to 48 hrs by checkerboard assay; assay type: functional; method in brief: as §2
Saccharomyces cerevisiae [15] = test: Antifungal activity against Saccharomyces cerevisiae DSY 390 after 40 to 48 hrs by serial dilution method; assay type: functional, organism-based
Method in brief: (§3)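 S. cerevisiae strains (null pump DSY 390, or carrying C. albicans CDR1, MDR1, CDR2, FLU1 pumps) were grown from −80 °C glycerol stocks on YNB-URA/TRYP selection agar at 30 °C. The modified NCCLS broth microdilution used compound serially diluted in 0.9% saline from DMSO, with YPD inoculum at 1.0 × 10^4 CFU/mL final. Plates were read at OD630 before and after 40-48 h at 30 °C. IC50 = 50% growth inhibition; MIC = no detectable growth.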

Saccharomyces cerevisiae [16] = test: Antifungal activity against Saccharomyces cerevisiae DSY 426 expressing Candida albicans FLU1 after 40 to 48 hrs by serial dilution method; assay type: functional, organism-based; method in brief: as §1
Saccharomyces cerevisiae [17] = test: Potentiation of fluconazole-induced antifungal activity against Saccharomyces cerevisiae DSY 416 expressing Candida albicans MDR1 assessed as fractional inhibitory concentration at 0.1 uM after 40 to 48 hrs by checkerboard assay; assay type: functional; method in brief: as §2
Saccharomyces cerevisiae [18] = test: Antifungal activity against Saccharomyces cerevisiae DSY 417 expressing Candida albicans CDR2 after 40 to 48 hrs by serial dilution method; assay type: functional, organism-based; method in brief: as §3
Saccharomyces cerevisiae [19] = test: Antifungal activity against Saccharomyces cerevisiae DSY 416 expressing Candida albicans MDR1 after 40 to 48 hrs by serial dilution method; assay type: functional, organism-based; details: for MIC: DSY 416; for IC50: DSY 416, MDR1; method in brief: as §3
Saccharomyces cerevisiae [20] = test: Potentiation of fluconazole-induced antifungal activity against Saccharomyces cerevisiae DSY 415 expressing Candida albicans CDR1 assessed as fractional inhibitory concentration at 0.1 uM after 40 to 48 hrs by checkerboard assay; assay type: functional; method in brief: as §2
Saccharomyces cerevisiae [21] = test: Potentiation of fluconazole-induced antifungal activity against Saccharomyces cerevisiae DSY 415 expressing Candida albicans CDR1 assessed as fractional inhibitory concentration at 3.1 uM after 40 to 48 hrs by checkerboard assay; assay type: functional
Method in brief: (§4)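 This was a checkerboard in a modified NCCLS microdilution: fluconazole and second agent were each serially diluted in saline and combined in all concentration pairs. Pump-expressing or null S. cerevisiae inoculum was 1.0 × 10^4 CFU/mL in YPD, with OD630 read before and after 40-48 h at 30 °C. FIC used IC50 as endpoint. FLU levels for FIC were 0.5 µM (null), 50 µM (CDR1, MDR1), 1.56 µM (CDR2) and 3.13 µM (FLU1).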

Saccharomyces cerevisiae [22] = test: Potentiation of fluconazole-induced antifungal activity against Saccharomyces cerevisiae DSY 390 assessed as fractional inhibitory concentration at 3.1 uM after 40 to 48 hrs by checkerboard assay; assay type: functional; method in brief: as §4
Saccharomyces cerevisiae [23] = test: Potentiation of fluconazole-induced antifungal activity against Saccharomyces cerevisiae DSY 416 expressing Candida albicans MDR1 assessed as fractional inhibitory concentration at 3.1 uM after 40 to 48 hrs by checkerboard assay; assay type: functional; method in brief: as §4
Saccharomyces cerevisiae [24] = test: Potentiation of fluconazole-induced antifungal activity against Saccharomyces cerevisiae DSY 426 expressing Candida albicans FLU1 assessed as fractional inhibitory concentration at 3.1 uM after 40 to 48 hrs by checkerboard assay; assay type: functional; method in brief: as §4
Saccharomyces cerevisiae [25] = test: Potentiation of fluconazole-induced antifungal activity against Saccharomyces cerevisiae DSY 417 expressing Candida albicans CDR2 assessed as fractional inhibitory concentration at 3.1 uM after 40 to 48 hrs by checkerboard assay; assay type: functional; method in brief: as §4

Row | SMILES | IC50 (Saccharomyces cerevisiae [1]) | MIC (Saccharomyces cerevisiae [1]) | IC50 (Saccharomyces cerevisiae [15]) | MIC (Saccharomyces cerevisiae [15]) | IC50 (Saccharomyces cerevisiae [16]) | MIC (Saccharomyces cerevisiae [16]) | IC50 (Saccharomyces cerevisiae [18]) | MIC (Saccharomyces cerevisiae [18]) | MIC (Saccharomyces cerevisiae [19]) | IC50 (Saccharomyces cerevisiae [19]) | other results
1 | CC(=O)O[C@H]1C=C2[C@@H]3CC[C@H]([C@H](C)CCCC(C)C)[C@@]3(C)C[C@@H]3O[C@@]23[C@@]2(CO)CC[C@H](O)C[C@]12O | > 30 µM | – | – | – | – | – | – | – | – | – | fractional inhibitory concentration index (FICI) (Saccharomyces cerevisiae [2]): 1.6; fractional inhibitory concentration index (FICI) (Saccharomyces cerevisiae [3]): 1.26; fractional inhibitory concentration index (FICI) (Saccharomyces cerevisiae [4]): 0.05; Activity (T47D): Non-toxic; IC50 (Saccharomyces cerevisiae [5]): < 4 µM; fractional inhibitory concentration index (FICI) (Saccharomyces cerevisiae [6]): 0.88; fractional inhibitory concentration index (FICI) (Saccharomyces cerevisiae [7]): 1.85; IC50 (Saccharomyces cerevisiae [8]): > 104 µM; IC50 (Saccharomyces cerevisiae [9]): 31 µM; IC50 (Saccharomyces cerevisiae [10]): > 104 µM
2 | CC(=O)OC[C@]12CC[C@H](OC(C)=O)C[C@]1(O)[C@@H](OC(C)=O)C=C1[C@@H]3CC[C@H]([C@H](C)CCCC(C)C)[C@@]3(C)C[C@@H]3O[C@@]132 | – | – | – | – | – | – | – | – | – | – | Activity [11]: inactive
3 | C[C@@H]1[C@H](O)[C@@H](C)/C=C/C=C/C=C/C=C/C=C/C=C/C=C/[C@H](O[C@@H]2O[C@H](C)[C@@H](O)[C@H](N)[C@@H]2O)C[C@@H]2O[C@](O)(C[C@@H](O)C[C@@H](O)[C@H](O)CC[C@@H](O)C[C@@H](O)CC(=O)O[C@H]1C)C[C@H](O)[C@H]2C(=O)O [AMPHOTERICIN B] | 0.55 µM | 0.75 µM (≈ 0.693 µg/mL) | 0.55 µM | 0.75 µM (≈ 0.693 µg/mL) | 0.55 µM | 0.75 µM (≈ 0.693 µg/mL) | 0.55 µM | 0.75 µM (≈ 0.693 µg/mL) | 0.75 µM (≈ 0.693 µg/mL) | 0.55 µM | fractional inhibitory concentration index (FICI) (Saccharomyces cerevisiae [12]): 1.85; fractional inhibitory concentration index (FICI) (Saccharomyces cerevisiae [13]): 1.58; fractional inhibitory concentration index (FICI) (Saccharomyces cerevisiae [14]): 0.97; fractional inhibitory concentration index (FICI) (Saccharomyces cerevisiae [17]): 1.42; fractional inhibitory concentration index (FICI) (Saccharomyces cerevisiae [20]): 0.89
4 | CC(C)[C@@H]1OC(=O)[C@@H](Cc2ccccc2)N(C)C(=O)[C@H](C(C)C)OC(=O)[C@@H](Cc2ccccc2)N(C)C(=O)[C@H](C(C)C)OC(=O)[C@@H](Cc2ccccc2)N(C)C1=O [BEAUVERICIN] | – | – | – | – | – | – | – | – | – | – | fractional inhibitory concentration index (FICI) (Saccharomyces cerevisiae [21]): 0.045; fractional inhibitory concentration index (FICI) (Saccharomyces cerevisiae [22]): 2.57; fractional inhibitory concentration index (FICI) (Saccharomyces cerevisiae [23]): 2; fractional inhibitory concentration index (FICI) (Saccharomyces cerevisiae [24]): 2; fractional inhibitory concentration index (FICI) (Saccharomyces cerevisiae [25]): 1.3
5 | OC(Cn1cncn1)(Cn1cncn1)c1ccc(F)cc1F [FLUCONAZOLE] | 300 µM | 400 µM (≈ 123 µg/mL) | 3.5 µM | 8 µM (≈ 2.45 µg/mL) | 35 µM | 50 µM (≈ 15.3 µg/mL) | 15 µM | 25 µM (≈ 7.66 µg/mL) | > 400 µM | > 400 µM | –
